High-throughput results: PubChem BioAssay, several laboratories
Hits are enriched below; roughly 3.9% of the tested compounds scored in any of these assays.
ABCB6 inh 2 – ABCB6 transporter inhibitors, primary screen, K562-ABCB6 cells, flow cytometry, MLPCN library; ATP-binding cassette sub-family B member 6 (Homo sapiens), Q9NP58; K562-ABCB6 porphyrin accumulation, 1 h; stronger effect = lower value; fluorescence ratio to DMSO, % at 10 µM; actives 0.19% (n = 360,000);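 active = fluorescence ratio to DMSO below 75%, the collection mean minus 3 SD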;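 note: signal is porphyrin accumulated inside mitochondria; lower ratio means ABCB6 inhibition with less porphyrin fluorescence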
AHR act – AHR activators, primary screen, cell-based, luminescence, luciferase reporter, human; AHR-responsive luciferase reporter cells; Aryl hydrocarbon receptor (Homo sapiens), P35869; actives 2.5% (n = 320,000); activation, % at 5 µM; in the data active = activation above about 47%
SR-BI HDL uptake – inhibitors of SR-BI mediated HDL lipid uptake, primary screen, ldlA[mSR-BI] cells, fluorescence, single point; Scavenger receptor class B member 1 (Mus musculus), Q61009; ldlA[mSR-BI] CHO cells, DiI-HDL uptake fluorescence, 3 h; inhibition, % at 12.5 µM; actives 0.96% (n = 320,000);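 active = mean replicate inhibition of at least 70% and a set share of replicates each scoring 70 or more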
Target sequence (Q61009 whole entry, looked up): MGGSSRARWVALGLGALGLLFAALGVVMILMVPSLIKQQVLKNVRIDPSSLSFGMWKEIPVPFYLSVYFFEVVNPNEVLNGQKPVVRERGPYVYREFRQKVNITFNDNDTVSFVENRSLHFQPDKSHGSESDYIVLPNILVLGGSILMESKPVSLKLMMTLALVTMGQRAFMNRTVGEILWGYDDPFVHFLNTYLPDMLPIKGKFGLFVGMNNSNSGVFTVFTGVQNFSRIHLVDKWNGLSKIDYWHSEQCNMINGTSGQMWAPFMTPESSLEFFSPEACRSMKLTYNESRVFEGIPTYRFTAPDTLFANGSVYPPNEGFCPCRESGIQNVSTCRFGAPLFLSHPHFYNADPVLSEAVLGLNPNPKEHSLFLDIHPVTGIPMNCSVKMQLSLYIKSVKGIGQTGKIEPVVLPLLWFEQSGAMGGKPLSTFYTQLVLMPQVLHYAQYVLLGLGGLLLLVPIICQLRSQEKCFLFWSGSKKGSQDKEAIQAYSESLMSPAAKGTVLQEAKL
FXN GAA850 act – FXN promoter activators, primary screen, cell-based, luciferase luminescence, HEK293 lucGAA850; HEK293 lucGAA850 FXN promoter luciferase reporter, 24 h; percent of 10 µM SAHA response; activation, % at 6 µM; actives 0.56% (n = 360,000); AID 540364, 2011;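 active = activation above the average of all compounds screened plus 3 SD, cutoff fixed separately per campaign, cut at about 7.5% in these data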
SR-BI DiI-HDL act – activators of SR-BI mediated DiI-HDL uptake, primary screen, ldlA[mSR-BI] CHO cells, DiI fluorescence; 3 h; 100 = double the neutral-control signal; activation, % at 12.5 µM; actives 0.096% (n = 320,000);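 active = mean replicate activation of at least 60% and every replicate at or above 60%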
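Assay system: LDL receptor-deficient CHO ldlA cells overexpressing murine SR-BI / Medium: BSA-supplemented, HEPES-buffered Ham's F12, pH 7.4 / Probe or stimulus: DiI-labelled HDL at 10 µg/mL final / Timing: compound with DiI-HDL co-incubation, 3 h at 37 °C / Technique: bottom-read cell fluorescence after medium removal, ex 550/em 595 nm / Measure: HDL uptake via cellular fluorescence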
HIF act – HIF pathway transcriptional activators, primary screen, cell-based, U2OS HRE-luciferase, luminescence. U2OS HRE-luciferase reporter; normalized: DMSO 0%, desferrioxamine 100%. activation, % at 7.5 µM (by protocol). actives 0.32% (n = 300,000);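 active = mean activation of at least 10% of the iron chelator positive control signal, with at least half of replicates also reaching 10%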
Large screens that a line does not name were inactive.

COc1cc2c(cc1NC(=O)c1ccccc1F)CCCC2	none
O=C(NC(=S)NCc1ccc(F)cc1)c1ccccc1	none (no result: HIF act)
Cc1cc(C)cc(NCc2cc(=O)oc3cc(-c4ccccc4)c(O)cc23)c1	AHR act 50
CC(=O)NC(c1ccco1)c1cc(F)c2cccnc2c1O (centres undefined)	none (no result: HIF act)
COc1ccc(C)cc1S(=O)(=O)NCCN1CCOCC1	SR-BI HDL uptake 74
Cc1ccc(CC(=O)N(Cc2ccccc2)c2ccccn2)cc1	none
CCCC(=O)Nc1ccc(Cl)c(NC(=O)c2cccnc2)c1	none
CC(C)c1ccc(NC(=O)c2csnn2)cc1	none
CC(=O)c1cccc(NC(=O)c2cccc(NC(=O)c3ccco3)c2)c1	none
COc1ccc(-c2csc(Nc3cccnc3)n2)cc1OC	none
O=C(NNC1=Nc2ccccc2SC1)c1ccc(F)cc1	AHR act 74.4
CC(NC(=O)c1cccnc1)C(c1cccs1)N1CCN(c2ccccc2F)CC1 (centres undefined)	none
COc1ccc(Nc2cccc3ccccc23)cc1	AHR act 77
CCn1cc(C(=O)NCc2ccc(Cl)cc2)c(=O)c2cc(S(=O)(=O)N(C)C)ccc21	none
CC(=O)N1CCN(c2ccccc2NC(=O)COc2cc(C)ccc2C(C)C)CC1	none (no result: HIF act)
COc1cccc(Nc2nc3ccccc3nc2-n2nc(C)cc2C)c1	none (no result: SR-BI HDL uptake, SR-BI DiI-HDL act)
Cc1c(CCC(=O)O)c(=O)oc2cc(OCc3cccc(F)c3)ccc12	none
Cc1[nH]n(-c2ccccc2)c(=O)c1/C=N/NC(=O)c1ccc(O)cc1O	none
CCOC(=O)c1sc(NC(=O)CSc2ccccn2)c(C#N)c1C	none
COc1ccc(C(=O)Nc2ccc(N3CCCC3)cc2)cc1OC	SR-BI HDL uptake 74 (no result: AHR act)
N/C(=N\OC(=O)c1cccc(Br)c1)c1ccncc1	AHR act 53
C=CCN(c1ccccc1)S(=O)(=O)c1cccc(C(=O)NNC(=O)c2ccccc2O)c1	SR-BI HDL uptake 87.5
CN(C)c1ccc(N=c2sc3ccccc3n2C)cc1	none
Cc1ccc(NC(=O)CSc2ccc3nnc(-c4cccnc4)n3n2)cc1	AHR act 63
Cc1ccc(-c2csc(NC(=O)c3cc([N+](=O)[O-])ccc3N3CCOCC3)n2)cc1	none (no result: SR-BI HDL uptake, SR-BI DiI-HDL act)
O=P(OC1CCCCC1)(OC1CCCCC1)C(Nc1ccccc1)c1cccnc1 (centres undefined)	none
Cc1ccc(N=Nc2ccc3ccccc3c2O)cc1	AHR act 53
O=C(C[C@H]1C/C=C\C[C@H](NC(=O)OCC2c3ccccc3-c3ccccc32)C(=O)O[C@H](c2ccccc2)CNC1=O)N[C@H](CO)Cc1ccccc1	none (no result: HIF act)
CSc1ncccc1C(=O)Nc1nc2c(C)cccc2s1	SR-BI HDL uptake 73
COc1ccc(CC(NC(C)=O)C(=O)NC2CCN(C(=O)c3cccc(Cl)c3)CC2)cc1OC (centres undefined)	HIF act 127 (no result: AHR act, SR-BI HDL uptake, SR-BI DiI-HDL act)
CN(C)c1ccc(NC(=O)c2ccc(Cn3cc([N+](=O)[O-])cn3)cc2)cc1	AHR act 70.8
CCn1cc(C(=O)N2CCCC(C(=O)c3cccc(C(F)(F)F)c3)C2)cn1 (centres undefined)	none (no result: AHR act, SR-BI HDL uptake, SR-BI DiI-HDL act, HIF act)
O=C(Nc1ccc2c(c1)OCO2)c1cc(Cl)ccn1	AHR act 66.5 (no result: HIF act)
Cc1nnc(N/N=C/c2ccc(-c3ccc(Br)cc3)o2)n1N	AHR act 49
COc1ccccc1-c1nnc(SCC(=O)N2CCOCC2)o1	none
CCOC(=O)C(C)(C)Sc1nc2c(cnn2-c2ccc(C)cc2)c(=O)[nH]1	none
CCCc1cc(-c2nc(-c3ccc(Br)cc3)cs2)ccn1	AHR act 47.2
COc1ccc(C(=O)Nc2ccc(N3CCOCC3)cc2)cc1OC	none
COc1ccccc1NC(=O)c1cc2cc(Br)ccc2cc1O	AHR act 54.8, SR-BI HDL uptake inconclusive
CCC(C)C(=O)Nc1nc(C)c(-c2csc(Nc3ccc(Cl)cc3)n2)s1 (centres undefined)	AHR act 51, SR-BI HDL uptake 78
NNc1nc2c(Cl)c(Cl)ccc2s1	AHR act 84
COc1ccccc1/C=C/C(=O)c1cc(Br)ccc1OC(=O)c1ccco1	AHR act 74
CCCCN1C(=O)C(CC(=O)NCCc2ccccn2)CC(C(=O)N2CCCCCC2)=C1C (centres undefined)	none (no result: AHR act, SR-BI HDL uptake, FXN GAA850 act, SR-BI DiI-HDL act, HIF act)
COc1ccc2nc(Nc3nc(C)c(C(C)=O)s3)sc2c1	none
COc1ccccc1NC(=O)c1cccc2c(Br)cccc12	AHR act 53.1
COc1ccc(Br)cc1/C=N/NC(=O)CNC(=O)/C=C/c1ccccc1	none
Cc1ccc2nc3c(cc2c1)c(NC(=O)C1CCCO1)nn3CC(C)C (centres undefined)	none
O=C1CCC(C(=O)N2CCCC2)CN1CCc1cccc(F)c1 (centres undefined)	none
O=C(O)C(=O)/C(=C\c1ccsc1)c1ccc2ccccc2n1	AHR act 77.2
O=C(NCCCN1CCc2ccccc2C1)Nc1ccc(Br)cc1	AHR act 61
COC(=O)c1ccc(NC(=O)c2cccc(NC(=O)c3ccco3)c2)cc1	SR-BI DiI-HDL act 749.2
CN1CCc2c(sc(/N=C/c3c[nH]c4ccccc34)c2C#N)C1	AHR act 48.0 (no result: SR-BI HDL uptake, SR-BI DiI-HDL act)
COc1cc2c(cc1OC)/C(=C/C(=O)c1ccc(F)cc1)NCC2	none
CCOc1ccc2c(c1)c1nnc(SCC3CCCO3)nc1n2C (centres undefined)	HIF act 93
c1csc(CCNc2ncnc3sc4c(c23)CCC4)c1	none
C=CCN1C(=O)C(CC(=O)Nc2ccccc2F)S/C1=N\c1nccs1 (centres undefined)	SR-BI HDL uptake 84.5
O=C1c2ccccc2C(=O)N1CCC(=O)N1CCc2ccccc21	none (no result: AHR act, HIF act)
c1ccc(Nc2nc(-c3ccccc3)nc3ccccc23)cc1	none
